From ChEMBL document CHEMBL1126731, “Structure-activity relationship studies with symmetric naphthalenesulfonic acid derivatives. Synthesis and influence of spacer and naphthalenesulfonic acid moiety on anti-HIV-1 activity” (J Med Chem, 1993)

Legend:
MOLT-4 [1] = assay: Percentage inhibition of HIV-1-induced giant cell (syncytia) formation using MOLT-4 cell at 500 uM; assay type: functional; conditions: Homo sapiens
Outline: (§1)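 MOLT-4 cells (5×10^4/well) were cocultured with an equal number of chronically infected MOLT-4/HTLV-III_B cells at various compound concentrations for 24 h. Cell clusters were then broken by gentle pipetting, and giant cells were counted under the microscope.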

MOLT-4 [2] = assay: Percentage inhibition of HIV-1-induced giant cell (syncytia) formation using MOLT-4 cell at 100 uM; assay type: functional; conditions: Homo sapiens; outline: as §1
MOLT-4 [3] = assay: Percentage inhibition of HIV-1-induced giant cell (syncytia) formation using MOLT-4 cell at 20 uM; assay type: functional; conditions: Homo sapiens; outline: as §1
MOLT-4 [4] = assay: Percentage inhibition of HIV-1-induced giant cell (syncytia) formation using MOLT-4 cell at 4 uM; assay type: functional; conditions: Homo sapiens; outline: as §1
MOLT-4 [5] = assay: Inhibition of HIV-1-induced giant cell (syncytia) formation using MOLT-4 cell; assay type: functional, cell-based; conditions: Homo sapiens; outline: as §1
MT4 [6] = assay: Cytotoxicity against HIV-1 in MT-4 cells was evaluated by using a clinical strain (HE); assay type: functional; conditions: Homo sapiens
Outline: (§2)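 MT-4 cells were infected with the HIV-1 strain named in the line and cultured with the test compound for 4 days. Viable cells were then counted by the MTT method. EC50 is the 50% effective antiviral concentration and CC50 the 50% cytotoxic concentration, each the mean of at least two separate experiments.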

[7] = tested on: Human immunodeficiency virus 1; assay: Cytotoxicity against HIV-1 (HTLV-IIIB) in MT-4 cells; assay type: functional; conditions: Human immunodeficiency virus 1, MT4; outline: as §2
MT4 [8] = assay: Antiviral activity against HIV-1 in MT-4 cells was evaluated by using a clinical strain (HE); assay type: functional, cell-based; conditions: Homo sapiens; outline: as §2
[9] = tested on: Human immunodeficiency virus 1; assay: Antiviral activity against HIV-1 (HTLV-IIIB) in MT-4 cells; assay type: functional, organism-based; conditions: Human immunodeficiency virus 1, MT4; outline: as §2
MOLT-4 [10] = assay: Percentage inhibition of HIV-1-induced giant cell (syncytia) formation using MOLT-4 cell at 0.8 uM; assay type: functional; conditions: Homo sapiens; outline: as §1
[11] = tested on: Human immunodeficiency virus 1; assay: Cytotoxic concentration against HIV-1 (HTLV-IIIB) in peripheral blood lymphocytes; assay type: functional
[12] = tested on: Human immunodeficiency virus 1; assay: Antiviral concentration against HIV-1 (HTLV-IIIB) in peripheral blood lymphocytes; assay type: functional, organism-based

SMILES	EC50 [9] [µM]	CC50 [7] [µM]	other results
O=C(O)c1cc(NS(=O)(=O)c2ccc(-c3ccc(S(=O)(=O)Nc4cc(C(=O)O)c(O)c(S(=O)(=O)O)c4)cc3)cc2)cc(S(=O)(=O)O)c1O	52.5	247	inhibition at 500 µM (MOLT-4 [1]): 100%; inhibition at 100 µM (MOLT-4 [2]): 94%; inhibition at 20 µM (MOLT-4 [3]): 22%; inhibition at 4 µM (MOLT-4 [4]): 0%; IC50 (MOLT-4 [5]): 37 µM; CC50 (MT4 [6]): > 100 µM; EC50 (MT4 [8]): 7.5 µM; inhibition at 0.8 µM (MOLT-4 [10]): 3%
O=C(CCCCCC(=O)Nc1ccc(S(=O)(=O)O)c2cccc(S(=O)(=O)O)c12)Nc1ccc(S(=O)(=O)O)c2cccc(S(=O)(=O)O)c12	143	> 500	
O=S(=O)(O)c1cc(S(=O)(=O)O)c2cc(OS(=O)(=O)c3cccc4c(S(=O)(=O)Oc5ccc6cc(S(=O)(=O)O)cc(S(=O)(=O)O)c6c5)cccc34)ccc2c1	> 168	> 500	
O=C(CCC(=O)Nc1ccc(S(=O)(=O)O)c2ccccc12)Nc1ccc(S(=O)(=O)O)c2ccccc12	> 500	> 500	
Cc1cc(C)c(S(=O)(=O)Nc2cc(C(=O)O)c(O)c(S(=O)(=O)O)c2)c(C)c1S(=O)(=O)Nc1cc(C(=O)O)c(O)c(S(=O)(=O)O)c1	57	> 500	
Nc1ccc(S(=O)(=O)O)c2cccc(S(=O)(=O)O)c12	> 500	> 500	
Nc1ccc2cc(S(=O)(=O)O)cc(S(=O)(=O)O)c2c1	> 500	> 500	
O=C(CCCCCCCCC(=O)Nc1ccc(S(=O)(=O)O)c2cccc(S(=O)(=O)O)c12)Nc1ccc(S(=O)(=O)O)c2cccc(S(=O)(=O)O)c12	66.5	> 500	
O=C(CCCCCCC(=O)Nc1ccc(S(=O)(=O)O)c2cccc(S(=O)(=O)O)c12)Nc1ccc(S(=O)(=O)O)c2cccc(S(=O)(=O)O)c12	242	> 500	
O=C(CCCCCCCCC(=O)Nc1ccc(S(=O)(=O)O)c2ccccc12)Nc1ccc(S(=O)(=O)O)c2ccccc12	> 500	> 500	
O=C(CCCCCCC(=O)Nc1ccc(S(=O)(=O)O)c2ccccc12)Nc1ccc(S(=O)(=O)O)c2ccccc12	> 500	> 500	
O=C(Nc1ccc(S(=O)(=O)O)c2cccc(S(=O)(=O)O)c12)c1ccc(C(=O)Nc2ccc(S(=O)(=O)O)c3cccc(S(=O)(=O)O)c23)cc1	> 197	> 500	
O=C(O)c1cc(NS(=O)(=O)c2cccc3c(S(=O)(=O)Nc4cc(C(=O)O)c(O)c(S(=O)(=O)O)c4)cccc23)cc(S(=O)(=O)O)c1O	52.5	> 500	
O=S(=O)(O)c1cccc2ccc(OS(=O)(=O)c3cccc4c(S(=O)(=O)Oc5ccc6cccc(S(=O)(=O)O)c6c5)cccc34)cc12	> 55	144	
O=S(=O)(O)c1cccc2ccc(OS(=O)(=O)c3ccc(-c4ccc(S(=O)(=O)Oc5ccc6cccc(S(=O)(=O)O)c6c5)cc4)cc3)cc12	> 100	100	
Nc1cc(S(=O)(=O)O)cc2cc(S(=O)(=O)O)cc(O)c12	> 529	> 529	
O=C(CCCCCCC(=O)Nc1cc(S(=O)(=O)O)cc2cc(S(=O)(=O)O)cc(O)c12)Nc1cc(S(=O)(=O)O)cc2cc(S(=O)(=O)O)cc(O)c12 [listing 2 of 2 here]			CC50 (MT4 [6]): > 100 µM; EC50 (MT4 [8]): 2.2 µM
O=C(CCCCCCCCC(=O)Nc1cc(S(=O)(=O)O)cc2cc(S(=O)(=O)O)cc(O)c12)Nc1cc(S(=O)(=O)O)cc2cc(S(=O)(=O)O)cc(O)c12 [listing 2 of 2 here]			CC50 (MT4 [6]): > 100 µM; EC50 (MT4 [8]): 3.9 µM
O=S(=O)(O)c1cc(S(=O)(=O)O)c2cc(O)ccc2c1	> 500	> 500	
Nc1ccc(S(=O)(=O)O)c2ccccc12	> 500	> 500	
Cc1ccc(C(=O)Nc2ccc(S(=O)(=O)O)c3cc(S(=O)(=O)O)cc(S(=O)(=O)O)c23)cc1NC(=O)c1cccc(NC(=O)Nc2cccc(C(=O)Nc3cc(C(=O)Nc4ccc(S(=O)(=O)O)c5cc(S(=O)(=O)O)cc(S(=O)(=O)O)c45)ccc3C)c2)c1 [SURAMIN]			CC50 (MT4 [6]): 47 µM; EC50 (MT4 [8]): 8 µM

More lines, main results first:

EC50 [9] [µM]	SMILES	CC50 [7] [µM]	other results
43	O=S(=O)(O)c1ccc2cc(OS(=O)(=O)c3ccc(-c4ccc(S(=O)(=O)Oc5cc6ccc(S(=O)(=O)O)cc6cc5S(=O)(=O)O)cc4)cc3)c(S(=O)(=O)O)cc2c1	> 500	
41	O=S(=O)(O)c1ccc2cc(NS(=O)(=O)c3ccc(-c4ccc(S(=O)(=O)Nc5cc6ccc(S(=O)(=O)O)cc6cc5S(=O)(=O)O)cc4)cc3)c(S(=O)(=O)O)cc2c1	> 500	
11	O=C(O)c1cc(NS(=O)(=O)c2cc(S(=O)(=O)Nc3cc(C(=O)O)c(O)c(S(=O)(=O)O)c3)cc(S(=O)(=O)Nc3cc(C(=O)O)c(O)c(S(=O)(=O)O)c3)c2)cc(S(=O)(=O)O)c1O	> 500	
40	O=S(=O)(O)c1cc(S(=O)(=O)O)c2cc(OS(=O)(=O)c3ccc(-c4ccc(S(=O)(=O)Oc5ccc6cc(S(=O)(=O)O)cc(S(=O)(=O)O)c6c5)cc4)cc3)ccc2c1	224	
2.9	O=C(CCCCCCC(=O)Nc1cc(S(=O)(=O)O)cc2cc(S(=O)(=O)O)cc(O)c12)Nc1cc(S(=O)(=O)O)cc2cc(S(=O)(=O)O)cc(O)c12 [listing 1 of 2 here]	360	CC50 [11]: 20 µM; EC50 [12]: 1.3 µM; inhibition at 500 µM (MOLT-4 [1]): 100%; inhibition at 100 µM (MOLT-4 [2]): 100%; inhibition at 20 µM (MOLT-4 [3]): 96%; inhibition at 4 µM (MOLT-4 [4]): 31%; IC50 (MOLT-4 [5]): 6.4 µM; inhibition at 0.8 µM (MOLT-4 [10]): 6%
44	O=C(CCCCCCCCCCC(=O)Nc1cc(S(=O)(=O)O)cc2cc(S(=O)(=O)O)cc(O)c12)Nc1cc(S(=O)(=O)O)cc2cc(S(=O)(=O)O)cc(O)c12	430	inhibition at 500 µM (MOLT-4 [1]): 100%; inhibition at 100 µM (MOLT-4 [2]): 100%; inhibition at 20 µM (MOLT-4 [3]): 40%; inhibition at 4 µM (MOLT-4 [4]): 11%; IC50 (MOLT-4 [5]): 26 µM; CC50 (MT4 [6]): > 100 µM; EC50 (MT4 [8]): 12.5 µM; inhibition at 0.8 µM (MOLT-4 [10]): 0%
8.3	O=S(=O)(O)c1cc(O)c2c(NS(=O)(=O)c3ccc(-c4ccc(S(=O)(=O)Nc5cc(S(=O)(=O)O)cc6cc(S(=O)(=O)O)cc(O)c56)cc4)cc3)cc(S(=O)(=O)O)cc2c1	320	CC50 [11]: 38 µM; EC50 [12]: 9.2 µM
46	O=C(CCCCCCCCCCC(=O)Nc1ccc(S(=O)(=O)O)c2cccc(S(=O)(=O)O)c12)Nc1ccc(S(=O)(=O)O)c2cccc(S(=O)(=O)O)c12	> 500	
14	O=S(=O)(O)c1cc(S(=O)(=O)O)c2cc(NS(=O)(=O)c3cccc4c(S(=O)(=O)Nc5ccc6cc(S(=O)(=O)O)cc(S(=O)(=O)O)c6c5)cccc34)ccc2c1	> 500	
29.5	O=S(=O)(O)c1cc(S(=O)(=O)O)c2cc(NS(=O)(=O)c3ccc(-c4ccc(S(=O)(=O)Nc5ccc6cc(S(=O)(=O)O)cc(S(=O)(=O)O)c6c5)cc4)cc3)ccc2c1	> 500	inhibition at 500 µM (MOLT-4 [1]): 100%; inhibition at 100 µM (MOLT-4 [2]): 100%; inhibition at 20 µM (MOLT-4 [3]): 34%; inhibition at 4 µM (MOLT-4 [4]): 21%; IC50 (MOLT-4 [5]): 29 µM; CC50 (MT4 [6]): > 100 µM; EC50 (MT4 [8]): 8.1 µM; inhibition at 0.8 µM (MOLT-4 [10]): 6%
3.9	O=C(CCCCCCCCC(=O)Nc1cc(S(=O)(=O)O)cc2cc(S(=O)(=O)O)cc(O)c12)Nc1cc(S(=O)(=O)O)cc2cc(S(=O)(=O)O)cc(O)c12 [listing 1 of 2 here]	> 100	inhibition at 500 µM (MOLT-4 [1]): 100%; inhibition at 100 µM (MOLT-4 [2]): 100%; inhibition at 20 µM (MOLT-4 [3]): 35%; inhibition at 4 µM (MOLT-4 [4]): 30%; IC50 (MOLT-4 [5]): 29 µM; inhibition at 0.8 µM (MOLT-4 [10]): 0%
8.2	Cc1ccc(C(=O)Nc2ccc(S(=O)(=O)O)c3cc(S(=O)(=O)O)cc(S(=O)(=O)O)c23)cc1NC(=O)c1cccc(NC(=O)Nc2cccc(C(=O)Nc3cc(C(=O)Nc4ccc(S(=O)(=O)O)c5cc(S(=O)(=O)O)cc(S(=O)(=O)O)c45)ccc3C)c2)c1 [SURAMIN HEXASODIUM]	250	
